The values that follow come from ChEMBL document CHEMBL3352121, “Modulation of Activity Profiles for Largazole-Based HDAC Inhibitors through Alteration of Prodrug Properties” (ACS Med Chem Lett, 2014).

Each structure is given as a SMILES string. Calls of active or inactive are those of the source. The calls are words filed in the database; no cut-off is given here.

A short description of data set [1]: Drug metabolism in tumor of human HCT116 cells xenografted nu/nu mouse assessed largazole thiol formation at 50 mg/kg, po by HPLC-MS method. Particulars: in vivo.
Data set [2] relates to HCT-116. Nature of the data set: In vivo inhibition of HDAC in tumor of human HCT116 cells xenografted nu/nu mouse assessed as increase in histone hyperacetylation at 50 mg/kg, po after 4 to 12 hrs by immunoblotting method. Type of data set: functional, organism-based. Also on record: dose 50 mg/kg. Put shortly: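 Mice bearing HCT116 xenografts were dosed intraperitoneally at 10 or 50 mg/kg, or orally at 50 mg/kg. Tumors were excised at 4, 12 and 24 h. Histone hyperacetylation in the tumors was assessed by immunoblot, n = 2.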
(In xenograft studies the graft and the host belong to different species.)

The subject of data set [3] is HCT-116. Kind of data set: In vivo inhibition of HDAC in tumor of human HCT116 cells xenografted nu/nu mouse assessed as increase in histone hyperacetylation at 50 mg/kg, ip after 4 to 24 hrs by immunoblotting method. Type of data set: functional, organism-based. Details: dose 50 mg/kg. The gist of the method: (§1)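 HCT116 xenograft mice were dosed intraperitoneally at 10 or 50 mg/kg. Tumors were excised after 4, 12 and 24 h, n = 2. Histone hyperacetylation in tumor tissue was assessed by immunoblotting.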

The target of data set [4] is Histone deacetylase (Homo sapiens) (UniProt Q13547+O15379+Q9UBN7+Q92769+Q9UQL6+Q8WUI4+Q9BY41+Q96DB2+P56524+Q9UKV0+Q969S8). Kind of data set: Inhibition of HDAC in human HCT116 cells assessed as increase in histone H3 (Lys9/14) hyperacetylation after 8 to 24 hrs by immunoblotting method. Type of data set: cell-based. The following applies: HCT-116. Put shortly: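 HCT116 cells were treated across a dose range. Cellular HDAC inhibition was read as histone H3 (Lys9/14) hyperacetylation by immunoblot at 8 and 24 h post-treatment.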

Data set [5] is described as follows: Drug metabolism in tumor of human HCT116 cells xenografted nu/nu mouse assessed as time for maximum largazole thiol level at 50 mg/kg, ip by HPLC-MS method. Type of data set: ADME, organism-based, Neoplasm, HCT-116. Also on record: dose 50 mg/kg, route intraperitoneal. The following applies: in vivo.
A short description of data set [6]: Drug metabolism in human HCT116 cells protein lysate solution assessed as largazole thiol formation at 25 ug/mL after 30 mins by HPLC-MS method. In kind it is ADME, cell-based. Particulars: hct-116, 0.5 h.
Another data set relates to Serum. Kind of data set: Drug metabolism in mouse serum assessed as largazole thiol formation after 0.25 to 1440 mins by HPLC-MS method. Type of data set: ADME, cell-free.
The subject of data set [7] is HCT-116. Kind of data set: In vivo inhibition of HDAC in tumor of human HCT116 cells xenografted nu/nu mouse assessed as increase in histone hyperacetylation at 50 mg/kg, ip after 4 hrs by immunoblotting method. In kind it is functional, organism-based. Details: dose 50 mg/kg. Put shortly:
as §1

Data set [8] in a line: Drug metabolism in tumor of human HCT116 cells xenografted nu/nu mouse assessed as time for maximum largazole thiol level at 10 mg/kg, ip by HPLC-MS method. In kind it is ADME, organism-based, Neoplasm, HCT-116. Details: dose 10 mg/kg, route intraperitoneal. The following applies: in vivo.
For data set [9], the system named is HCT-116. Kind of data set: In vivo inhibition of HDAC in tumor of human HCT116 cells xenografted nu/nu mouse assessed as increase in histone hyperacetylation at 10 mg/kg, ip after 4 to 24 hrs by immunoblotting method. In kind it is functional, organism-based. Details: dose 10 mg/kg. Put shortly:
as §1

Data set [10] has as its target T1, Histone deacetylase 4 (Homo sapiens, UniProt P56524). Nature of the data set: Inhibition of HDAC4 (unknown origin) at 1 uM incubated for 30 mins in presence of BSA and in absence of DTT by fluorescence assay. The gist of the method:
(§2)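 Purified-HDAC assay, single point: percent inhibition read at 1 μM, the highest concentration tested.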

A further data set concerns the target T2, Histone deacetylase 7 (Homo sapiens, UniProt Q8WUI4).
T2 sequence (Q8WUI4 whole entry): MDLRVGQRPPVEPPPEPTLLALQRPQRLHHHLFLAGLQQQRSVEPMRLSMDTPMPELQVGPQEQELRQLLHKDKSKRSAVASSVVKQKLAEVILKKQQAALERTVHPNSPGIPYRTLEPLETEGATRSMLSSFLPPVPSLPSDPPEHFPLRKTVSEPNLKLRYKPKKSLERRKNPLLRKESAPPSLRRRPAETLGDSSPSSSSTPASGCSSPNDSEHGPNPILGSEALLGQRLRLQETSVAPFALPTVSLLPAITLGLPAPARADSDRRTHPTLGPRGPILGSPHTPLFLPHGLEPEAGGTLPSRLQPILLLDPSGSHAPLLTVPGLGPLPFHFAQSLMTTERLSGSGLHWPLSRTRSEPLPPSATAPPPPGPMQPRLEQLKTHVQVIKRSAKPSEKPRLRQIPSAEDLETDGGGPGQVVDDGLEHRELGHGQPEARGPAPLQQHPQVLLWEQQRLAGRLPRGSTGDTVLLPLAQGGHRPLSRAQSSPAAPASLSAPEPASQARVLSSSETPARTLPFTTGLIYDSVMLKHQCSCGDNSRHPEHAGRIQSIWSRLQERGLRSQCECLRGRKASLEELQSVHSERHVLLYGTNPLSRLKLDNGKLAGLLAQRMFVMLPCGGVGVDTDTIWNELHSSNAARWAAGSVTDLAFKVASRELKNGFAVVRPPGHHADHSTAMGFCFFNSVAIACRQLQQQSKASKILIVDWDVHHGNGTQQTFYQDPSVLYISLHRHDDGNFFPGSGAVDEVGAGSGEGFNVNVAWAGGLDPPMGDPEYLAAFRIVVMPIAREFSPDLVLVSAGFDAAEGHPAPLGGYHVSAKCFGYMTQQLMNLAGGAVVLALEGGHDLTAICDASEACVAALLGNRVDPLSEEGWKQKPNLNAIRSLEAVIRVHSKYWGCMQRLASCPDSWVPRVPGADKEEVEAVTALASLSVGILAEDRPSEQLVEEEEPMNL
Kind of data set: Inhibition of HDAC7 (unknown origin) incubated for 30 mins in presence of BSA and in absence of DTT by fluorescence assay.

Data set [11] has as its target T3, Histone deacetylase 5 (Homo sapiens, UniProt Q9UQL6). Nature of the data set: Inhibition of HDAC5 (unknown origin) incubated for 30 mins in presence of BSA and in absence of DTT by fluorescence assay.
Data set [12] deals with T4, Histone deacetylase 7 (Homo sapiens) (UniProt Q8WUI4).
T4 sequence (whole entry): T2 sequence (Q8WUI4 whole entry)
Nature of the data set: Inhibition of HDAC7 (unknown origin) at 1 uM incubated for 30 mins in presence of BSA and in absence of DTT by fluorescence assay. Put shortly: as §2

The target in data set [13] is T1, Histone deacetylase 4. Nature of the data set: Inhibition of HDAC4 (unknown origin) incubated for 30 mins in presence of BSA and in absence of DTT by fluorescence assay.
Data set [14] is described as follows: Antiproliferative activity against human HCT116 cells after 48 hrs in absence of DTT by MTT assay. In kind it is functional, cell-based. Particulars: HCT-116, 48 h.
The target of data set [15] is T5, Histone deacetylase 9 (Homo sapiens, UniProt Q9UKV0). Nature of the data set: Inhibition of HDAC9 (unknown origin) at 1 uM incubated for 30 mins in presence of BSA and in absence of DTT by fluorescence assay. The gist of the method:
as §2

The target of data set [16] is T5, Histone deacetylase 9. Nature of the data set: Inhibition of HDAC9 (unknown origin) incubated for 30 mins in presence of BSA and in absence of DTT by fluorescence assay.
Data set [17] has as its target T3, Histone deacetylase 5. Nature of the data set: Inhibition of HDAC5 (unknown origin) at 1 uM incubated for 30 mins in presence of BSA and in absence of DTT by fluorescence assay. The gist of the method: as §2

T5 sequence (Q9UKV0 whole entry): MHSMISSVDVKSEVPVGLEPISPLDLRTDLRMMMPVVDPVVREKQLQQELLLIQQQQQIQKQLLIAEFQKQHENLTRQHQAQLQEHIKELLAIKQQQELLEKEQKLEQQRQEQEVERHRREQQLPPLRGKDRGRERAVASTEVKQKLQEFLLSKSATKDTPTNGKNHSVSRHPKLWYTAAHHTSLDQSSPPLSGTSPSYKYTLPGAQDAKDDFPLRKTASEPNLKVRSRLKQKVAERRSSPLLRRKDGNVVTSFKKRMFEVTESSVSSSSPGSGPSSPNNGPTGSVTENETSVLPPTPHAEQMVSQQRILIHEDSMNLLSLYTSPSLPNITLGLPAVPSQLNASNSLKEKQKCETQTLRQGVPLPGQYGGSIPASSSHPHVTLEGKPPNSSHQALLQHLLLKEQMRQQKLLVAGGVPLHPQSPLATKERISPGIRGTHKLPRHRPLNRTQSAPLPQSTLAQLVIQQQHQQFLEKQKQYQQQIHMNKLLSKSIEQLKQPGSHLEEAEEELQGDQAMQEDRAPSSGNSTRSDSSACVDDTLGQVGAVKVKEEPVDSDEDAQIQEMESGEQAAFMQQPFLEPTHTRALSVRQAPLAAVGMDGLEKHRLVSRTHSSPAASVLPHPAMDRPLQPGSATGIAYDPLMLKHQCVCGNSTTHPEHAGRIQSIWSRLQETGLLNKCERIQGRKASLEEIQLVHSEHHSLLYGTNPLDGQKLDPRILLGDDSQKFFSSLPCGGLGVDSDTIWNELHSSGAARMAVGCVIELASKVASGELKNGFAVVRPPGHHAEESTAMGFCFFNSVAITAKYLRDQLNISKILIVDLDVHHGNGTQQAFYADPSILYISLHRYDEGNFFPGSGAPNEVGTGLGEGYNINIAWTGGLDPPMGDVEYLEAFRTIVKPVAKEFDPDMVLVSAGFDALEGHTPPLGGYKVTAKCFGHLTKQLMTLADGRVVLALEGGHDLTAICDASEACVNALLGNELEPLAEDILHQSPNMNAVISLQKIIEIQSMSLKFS
T3 sequence (Q9UQL6 whole entry): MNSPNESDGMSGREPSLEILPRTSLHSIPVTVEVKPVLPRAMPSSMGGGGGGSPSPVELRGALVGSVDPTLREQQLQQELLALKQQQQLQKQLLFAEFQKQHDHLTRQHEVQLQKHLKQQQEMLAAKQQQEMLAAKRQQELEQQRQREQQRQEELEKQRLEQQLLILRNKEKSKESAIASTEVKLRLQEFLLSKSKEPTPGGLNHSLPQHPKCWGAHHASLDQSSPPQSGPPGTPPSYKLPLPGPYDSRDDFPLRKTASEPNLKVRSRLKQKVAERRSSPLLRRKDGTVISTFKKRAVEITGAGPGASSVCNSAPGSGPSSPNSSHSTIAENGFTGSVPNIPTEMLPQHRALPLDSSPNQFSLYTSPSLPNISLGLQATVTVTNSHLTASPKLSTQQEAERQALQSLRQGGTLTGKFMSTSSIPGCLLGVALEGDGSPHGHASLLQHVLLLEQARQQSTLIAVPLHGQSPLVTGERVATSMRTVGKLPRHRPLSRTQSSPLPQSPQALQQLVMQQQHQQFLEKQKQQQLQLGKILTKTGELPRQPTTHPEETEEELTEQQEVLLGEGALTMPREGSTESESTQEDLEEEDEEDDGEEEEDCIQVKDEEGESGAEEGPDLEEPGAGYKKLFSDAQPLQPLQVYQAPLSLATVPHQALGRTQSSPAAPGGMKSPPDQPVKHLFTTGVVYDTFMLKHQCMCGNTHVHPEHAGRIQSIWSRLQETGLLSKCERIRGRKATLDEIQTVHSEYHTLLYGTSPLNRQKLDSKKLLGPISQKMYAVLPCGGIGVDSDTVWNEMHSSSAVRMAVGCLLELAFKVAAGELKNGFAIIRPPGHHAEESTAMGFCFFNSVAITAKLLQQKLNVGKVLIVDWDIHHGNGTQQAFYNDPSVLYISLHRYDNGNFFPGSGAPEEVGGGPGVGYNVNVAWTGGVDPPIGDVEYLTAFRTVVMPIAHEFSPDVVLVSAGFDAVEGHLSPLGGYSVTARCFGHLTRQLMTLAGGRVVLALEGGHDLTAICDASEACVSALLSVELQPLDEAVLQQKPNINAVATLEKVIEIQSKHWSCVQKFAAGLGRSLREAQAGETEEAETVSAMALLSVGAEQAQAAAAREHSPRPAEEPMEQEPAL
T1 sequence (P56524 whole entry): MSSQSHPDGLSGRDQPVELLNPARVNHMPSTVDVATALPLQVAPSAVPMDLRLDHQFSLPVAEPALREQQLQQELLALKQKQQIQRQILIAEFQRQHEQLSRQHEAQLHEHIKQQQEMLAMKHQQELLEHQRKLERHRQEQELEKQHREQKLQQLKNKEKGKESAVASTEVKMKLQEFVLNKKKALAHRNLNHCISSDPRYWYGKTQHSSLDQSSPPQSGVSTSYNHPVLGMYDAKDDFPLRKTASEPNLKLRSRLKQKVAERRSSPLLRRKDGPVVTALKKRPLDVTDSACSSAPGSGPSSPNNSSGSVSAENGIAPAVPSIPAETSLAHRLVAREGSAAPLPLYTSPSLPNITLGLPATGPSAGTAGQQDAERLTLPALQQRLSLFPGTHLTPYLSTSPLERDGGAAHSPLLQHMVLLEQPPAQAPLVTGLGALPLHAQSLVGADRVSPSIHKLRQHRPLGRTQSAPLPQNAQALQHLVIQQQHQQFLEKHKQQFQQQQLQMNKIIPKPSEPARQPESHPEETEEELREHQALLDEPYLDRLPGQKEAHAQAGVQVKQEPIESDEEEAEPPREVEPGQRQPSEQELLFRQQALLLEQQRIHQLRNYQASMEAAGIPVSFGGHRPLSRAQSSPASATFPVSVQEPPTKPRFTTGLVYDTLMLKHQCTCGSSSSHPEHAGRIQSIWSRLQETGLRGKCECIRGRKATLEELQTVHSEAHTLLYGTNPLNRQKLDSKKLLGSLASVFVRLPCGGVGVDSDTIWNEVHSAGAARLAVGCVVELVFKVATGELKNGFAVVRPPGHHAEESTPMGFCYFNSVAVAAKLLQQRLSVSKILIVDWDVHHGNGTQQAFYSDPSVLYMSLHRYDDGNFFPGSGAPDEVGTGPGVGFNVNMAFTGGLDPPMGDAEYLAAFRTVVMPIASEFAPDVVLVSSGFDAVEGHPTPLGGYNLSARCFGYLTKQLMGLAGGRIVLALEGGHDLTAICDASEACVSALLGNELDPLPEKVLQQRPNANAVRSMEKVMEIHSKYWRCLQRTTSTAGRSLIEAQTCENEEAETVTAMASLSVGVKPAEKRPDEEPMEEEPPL

Broadly, the inhibition is the share of the control response that was lost under treatment. The Tmax is the time from dosing to the highest level. With `CCCCCCCC(=O)SCC/C=C/[C@@H]1CC(=O)NCc2nc(cs2)C2=N[C@@](C)(CS2)C(=O)N[C@@H](C(C)C)C(=O)O1` [LARGAZOLE], the Drug metabolism entry (in [1]; in [6]; with Serum) was “metabolite_detected” throughout. Also, the inhibition result in the data set with HCT-116 [2], with HCT-116 [3], in the data set with HCT-116 [7] and with HCT-116 [9] was “Active” each time. Moreover, in data set [4], the inhibition entry is “Dose-dependent effect”. The Tmax in [5] and in [8] was 4 h throughout.

The term IC50 denotes the midpoint of a concentration-inhibition curve. In the case of `CC(C)[C@H]1NC(=O)[C@]2(C)CSC(=N2)c2csc(n2)CNC(=O)C[C@@H](/C=C/CCS)OC1=O` [LARGAZOLE THIOL], the inhibition (on Histone deacetylase 4 [10]; in data set [12]; on Histone deacetylase 9 [15]; on Histone deacetylase 5 [17]) was less than 20% in each case. In addition, the IC50 entry on Histone deacetylase 7 was “Not Active”; at Histone deacetylase 5 [11], “Not Active”; on Histone deacetylase 4 [13], “Not Active”; in data set [14], 5.9 nM; at Histone deacetylase 9 [16] it was “Not Active”.
